This sample holds only a part of the variants without activity.
B1: tRNA (parent)
chain: GUUCCGUUGGCGUAAUGGUAACGCGUCUCCCUCCUAAGGAGAAGACUGCGGGUUCGAGUCCCGUACGGAACG

Variants of: B1
Assay: yeast fitness relative to wild type (ratio to wild type); higher = fitter; tRNA-Arg(CCU), competitive growth, 37 C, YPD
Method in brief: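 Amplicons of the tRNA-Arg(CCU) gene were sequenced, 100-nucleotide paired-end, from the start population and from each end population of a pooled yeast competition. The competition, in six parallel replicates, lasted 24 hours in YPD at 37°C. Fitness relative to wild type was calculated from changes in genotype frequencies. Genotypes had to have ≥ 100 starting reads, and estimates < 0.5 were set to 0.5.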
A20G G23C G38C gave a yeast fitness of no more than 0.5. Work on A20U A45G C46U yielded a yeast fitness of 0.836. Variant A20G G44C has a yeast fitness of 0.929. Work on A20U A21G C31U yielded a yeast fitness of 0.609. A20G C24G G44C showed a yeast fitness of 0.784. A20G C27G G48A gave a yeast fitness of no more than 0.5. Variant A20G C27U has a yeast fitness of 1.1. Work on A20G C27G yielded a yeast fitness of 0.608. A20G C27A showed a yeast fitness of 0.933. A20G U28A C31U U54A showed a yeast fitness of 0.613. A20G G23A C33G gave a yeast fitness of 0.629. With A20G G25C C34U G41A C49G the yeast fitness was no more than 0.5. A20G C49U A69U gave a yeast fitness of 0.779. A20U A36C showed a yeast fitness of 0.627. With A20U A36G the yeast fitness was 0.766. A20G C46A gave a yeast fitness of 0.925. With A20G C46G the yeast fitness was 0.942. A20G U26C A42U showed a yeast fitness of 0.715. Work on A20U A40U C46G C62G C66U A70C yielded a yeast fitness of 0.573. Variant A20G C30U C55U has a yeast fitness of no more than 0.5. With A20G C22G C27G C30U C31G G51C U54C A65G the yeast fitness was no more than 0.5. In the case of A20G C30G G56C C62U, the yeast fitness is reported as no more than 0.5. Variant A20G C24U C33U has a yeast fitness of no more than 0.5. For A20U A21C C22U U53C U64A, the yeast fitness was 0.77. A20G C33A A36C U47A C66A gave a yeast fitness of no more than 0.5. A20G C22G A45C C46G A57U gave a yeast fitness of 0.553. A20G G23A C24G C60G gave a yeast fitness of no more than 0.5. Variant A20G U64G A70C has a yeast fitness of 0.619. In the case of A20G C29G A40G C49G, the yeast fitness is reported as no more than 0.5. A20G U35C G56C G68C gave a yeast fitness of no more than 0.5. Work on A20G C27G A43U G68C yielded a yeast fitness of 0.582. A20G C22U C31G C66U showed a yeast fitness of no more than 0.5. A20G G56U A65G gave a yeast fitness of 0.587. Work on A20G C62A yielded a yeast fitness of 0.715. A20G C62G showed a yeast fitness of 0.804. For A20G C27A G48A, the yeast fitness was 0.762. Work on A20U A36U G44A G51C G52A yielded a yeast fitness of no more than 0.5. Work on A20G C22G C49G yielded a yeast fitness of 0.568. In the case of A20G G25C U35C G58C, the yeast fitness is reported as no more than 0.5. For A20G A42G U59C, the yeast fitness was 0.634. For A20G A45U G67C, the yeast fitness was 0.613. For A20G U26C A37C G68A, the yeast fitness was no more than 0.5. A20U A40G U64A gave a yeast fitness of 0.508. With A20G A40C A69G the yeast fitness was 0.625. A20G G41A C61U showed a yeast fitness of 0.644. With A20G A43U A45C G67C the yeast fitness was no more than 0.5. Work on A20G C60G A70C yielded a yeast fitness of 0.604. A20G G25C U47A G56C U59C gave a yeast fitness of no more than 0.5. In the case of A20G G67C, the yeast fitness is reported as 0.861. In the case of A20G G67U, the yeast fitness is reported as 0.965. In the case of A20G U28C C49A, the yeast fitness is reported as no more than 0.5. Variant A20U A36G G38A A40U has a yeast fitness of 0.501. For A20G C31G, the yeast fitness was 0.966. Work on A20G C31U yielded a yeast fitness of 0.995. Variant A20G C31A has a yeast fitness of 0.8. Work on A20U A36G C55G G56A yielded a yeast fitness of no more than 0.5. Variant A20G C22G U47C has a yeast fitness of 0.647. A20U A42C A69U gave a yeast fitness of 0.564. A20G C33A A57G gave a yeast fitness of 0.52. For A20G C24A, the yeast fitness was 0.56. In the case of A20G C24G, the yeast fitness is reported as 0.575. In the case of A20G C49U C66U A70C, the yeast fitness is reported as no more than 0.5. A20G C29A showed a yeast fitness of 0.705. In the case of A20G C29U, the yeast fitness is reported as 0.88. In the case of A20G C22G G56A G67A, the yeast fitness is reported as no more than 0.5. In the case of A20U A43G A65C, the yeast fitness is reported as no more than 0.5. In the case of A20G U64C C66G, the yeast fitness is reported as no more than 0.5. A20G U28A A69C showed a yeast fitness of no more than 0.5. With A20G C33A G44A C61U the yeast fitness was 0.553. Work on A20G A40C C60G yielded a yeast fitness of no more than 0.5. Variant A20G A40U U64A has a yeast fitness of no more than 0.5. Work on A20G C30A G48A U53G yielded a yeast fitness of 0.505. For A20G C31G C55G A70G, the yeast fitness was no more than 0.5. For A20G G25A C66U, the yeast fitness was 0.682. In the case of A20U A36G C49U C55G, the yeast fitness is reported as 0.501. A20G C29A G68A showed a yeast fitness of 0.613. Work on A20G U53A yielded a yeast fitness of 0.692. Variant A20G U53G has a yeast fitness of 0.571. In the case of A20G G41A G67C, the yeast fitness is reported as 0.601. In the case of A20G C27U A57C, the yeast fitness is reported as no more than 0.5. A20G C22G C27G C30U C31G G51C A65G gave a yeast fitness of 0.563. A20G G25C C61U A65G gave a yeast fitness of 0.647. Work on A20U A21C A45U yielded a yeast fitness of 0.675. With A20G C33U G39A A69C the yeast fitness was no more than 0.5. Work on A20G C22G C27G C30U C31G G51C G67A A69U yielded a yeast fitness of no more than 0.5. A20G A70C gave a yeast fitness of 0.994. Work on A20G A70U yielded a yeast fitness of 1.06. A20G A70G showed a yeast fitness of 1.02. A20G C29U C55G A57C C61U gave a yeast fitness of 0.746. Work on A20G C31G C46G G50A G67C yielded a yeast fitness of no more than 0.5. Variant A20U A21C C31A has a yeast fitness of no more than 0.5. A20U A45C A65G showed a yeast fitness of 0.576. With A20G A43U C61G the yeast fitness was no more than 0.5. A20G G38C C66A gave a yeast fitness of no more than 0.5. With A20G G63C the yeast fitness was 0.837. A20G G63A showed a yeast fitness of 0.903. For A20G C29U G38A G48C C62G, the yeast fitness was no more than 0.5. Variant A20G C29G C34A has a yeast fitness of no more than 0.5. A20G A45G C49U showed a yeast fitness of 0.687. For A20U A69U, the yeast fitness was 1.05. A20U A69C showed a yeast fitness of 0.979. A20G G23C C31U C46G A70U showed a yeast fitness of 0.57. A20G C27A U35C A36G A42U gave a yeast fitness of no more than 0.5. Variant A20U A36C A43U has a yeast fitness of 0.641. For A20G C34U G38A A43G, the yeast fitness was no more than 0.5. For A20G C31G C46G G50A, the yeast fitness was no more than 0.5. Variant A20U A45U C55G has a yeast fitness of 0.533. In the case of A20G C22U C31G, the yeast fitness is reported as 0.626. Work on A20U A43G A57C U59A A65C yielded a yeast fitness of no more than 0.5. A20G C24A C27A showed a yeast fitness of 0.52. For A20G A45U G48A C55A, the yeast fitness was no more than 0.5. A20G A42C C66U showed a yeast fitness of 0.625. For A20G C31U A65U, the yeast fitness was 0.695. Work on A20U A45G C46U C66U A69U yielded a yeast fitness of no more than 0.5. A20U A36C C49A C66G gave a yeast fitness of no more than 0.5. A20U A36G C55G A65U showed a yeast fitness of 0.52. Variant A20U A21C C29U A57C has a yeast fitness of no more than 0.5. For A20G U28A A37G C55G, the yeast fitness was 0.578. Work on A20G G58A A70C yielded a yeast fitness of 0.836. With A20U A45U C62A A70C the yeast fitness was 0.505. With A20G G56U the yeast fitness was 0.804. In the case of A20G G56A, the yeast fitness is reported as 1.01. In the case of A20G C60U C66U, the yeast fitness is reported as no more than 0.5. For A20G C24G C60G C62U, the yeast fitness was 0.562. A20G C27U A45C A57C showed a yeast fitness of no more than 0.5. With A20U A36G C55U the yeast fitness was 0.573. Variant A20G C27A C46A has a yeast fitness of 0.737. In the case of A20G G38C, the yeast fitness is reported as 0.789. With A20G U28A A40G the yeast fitness was no more than 0.5. A20G G48A C49G U59A showed a yeast fitness of no more than 0.5. For A20U A43G, the yeast fitness was 0.978. For A20U A43U, the yeast fitness was 0.905. Work on A20U A43C yielded a yeast fitness of 0.775. With A20G C49U C66U the yeast fitness was 0.684. In the case of A20U A36G A37G C55G, the yeast fitness is reported as 0.546. For A20U A40U C46A, the yeast fitness was 0.613. With A20G G50U the yeast fitness was 0.831. In the case of A20G G50C, the yeast fitness is reported as 0.636. With A20G G50C C60G the yeast fitness was 0.634. Work on A20U A40C yielded a yeast fitness of 0.712. Variant A20U A40U has a yeast fitness of 0.654. For A20G A40G A42G C55U, the yeast fitness was no more than 0.5. A20G A57G C61U C62U A69G showed a yeast fitness of no more than 0.5. For A20G G48A, the yeast fitness was 0.933. With A20G C33U A40G C62G A70U the yeast fitness was no more than 0.5. A20G C22U gave a yeast fitness of 0.751. A20G U28G A57U A70U showed a yeast fitness of no more than 0.5. Variant A20G C31G U64C has a yeast fitness of 0.694. For A20U A45C C55U A57U, the yeast fitness was no more than 0.5. Variant A20G A40U G51C has a yeast fitness of no more than 0.5. With A20G G41A C60G A65G the yeast fitness was 0.585. A20G C55G showed a yeast fitness of 0.586. A20G C55A gave a yeast fitness of 0.585. For A20G A57G, the yeast fitness was 1. With A20G A57U the yeast fitness was 0.649. A20G U26A C61G A65C gave a yeast fitness of 0.518. For A20G G50C C61U, the yeast fitness was no more than 0.5. In the case of A20G C24U A65C, the yeast fitness is reported as 0.653. For A20U A21G C31U C46A, the yeast fitness was no more than 0.5. A20G C34U A40U A42U U64A showed a yeast fitness of no more than 0.5. With A20G G58U the yeast fitness was 0.781. Variant A20G G58A has a yeast fitness of 0.97. Variant A20G G50C U54G has a yeast fitness of no more than 0.5. With A20G C22A C24U the yeast fitness was 0.589. In the case of A20G C27U C33G A43G A57G C61U C62U, the yeast fitness is reported as no more than 0.5. A20G G52A showed a yeast fitness of 0.664. A20G A42C U64G gave a yeast fitness of no more than 0.5.

Reference: the RNAGym collection of RNA variant scans (doi:10.1126/science.aae0568)
